Common to all, as to assay type: functional
For test [1], the system named is Rattus norvegicus. In words: Antiinflammatory activity in albino rat assessed as reduction of carrageenan-induced paw volume at 10 mg/kg, po administered 30 mins before carrageenan challenge measured after 30 mins by plethysmograph (reference value: 0.333 +/- 0.033 ml). The procedure, abridged:
(§1)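 Rats, six per group, were dosed orally at 10 mg/kg. Controls received 0.1 mL of 1% gum acacia; diclofenac sodium was the standard. After 30 min, 0.1 mL of 1% carrageenan in normal saline was injected sub-plantar into the right hind paw. Paw volume was read by plethysmograph at 0 h and at 30-150 min. Oedema is expressed as change versus control at matching times (±SE).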
(In general: Carrageenan injected into the paw causes an acute inflammation.)

Test [2] relates to Rattus norvegicus. Nature of the test: Antiinflammatory activity in albino rat assessed as reduction of carrageenan-induced paw volume at 10 mg/kg, po administered 30 mins before carrageenan challenge measured after 60 mins by plethysmograph (reference value: 0.333 +/- 0.033 ml). Put shortly: as §1
Test [3] has as its system Rattus norvegicus. Nature of the test: Antiinflammatory activity in albino rat assessed as reduction of carrageenan-induced paw volume at 10 mg/kg, po administered 30 mins before carrageenan challenge measured after 120 mins by plethysmograph (reference value: 0.367 +/- 0.033 ml). Put shortly:
as §1

For test [4], the system named is Rattus norvegicus. Nature of the test: Analgesic activity in albino rat assessed as latency in reaction time required for thermal stimulus-induced tail flicking at 10 mg/kg, po after 90 mins. The procedure, abridged:
(§2)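 Albino rats, 150-200 g, six per group, held in a restrainer. A 3-4 cm marked segment of tail was immersed in water at 55 °C. Tail withdrawal time (s) was recorded before dosing and at 30, 60 and 90 min after oral dosing at 10 mg/kg in 1% gum acacia. Cut-off was 30 s. Controls received vehicle only. Pentazocin was the reference.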

For test [5], the system named is Rattus norvegicus. In words: Analgesic activity in albino rat assessed as latency in reaction time required for thermal stimulus-induced tail flicking at 10 mg/kg, po after 30 mins. The procedure, abridged: as §2
For test [6], the system named is Rattus norvegicus. In words: Analgesic activity in albino rat assessed as latency in reaction time required for thermal stimulus-induced tail flicking at 10 mg/kg, po after 60 mins. Put shortly:
as §2

Test [7] has as its system Rattus norvegicus. In words: Antiinflammatory activity in albino rat assessed as reduction of carrageenan-induced paw volume at 10 mg/kg, po administered 30 mins before carrageenan challenge measured after 90 mins by plethysmograph (reference value: 0.3667 +/- 0.033 ml). Put shortly:
as §1

Test [8] concerns Rattus norvegicus. In words: Antiinflammatory activity in albino rat assessed as reduction of carrageenan-induced paw volume at 10 mg/kg, po administered 30 mins before carrageenan challenge measured after 150 mins by plethysmograph (reference value: 0.3667 +/- 0.033 ml). Put shortly:
as §1

The values below come from ChEMBL document CHEMBL1250497, “Synthesis and pharmacological study of 1-acetyl/propyl-3-aryl-5-(5-chloro-3-methyl-1-phenyl-1H-pyrazol-4-yl)-2-pyrazoline” (2010).

As for `CCC(=O)N1N=C(c2ccc(OC)cc2)CC1c1c(C)nn(-c2ccccc2)c1Cl` (centres undefined), the Activity in the test on Rattus norvegicus [1] stood at 0.1667 mL; in the test with Rattus norvegicus [2], 0.1667 mL; in the test with Rattus norvegicus [3] it was 0.1667 mL; in the test with Rattus norvegicus [7] it was 0.133 mL; in the test with Rattus norvegicus [8], 0.2 mL. Also, the Time in the test on Rattus norvegicus [4] is reported as 4.4 s; in the test on Rattus norvegicus [5] it was 4.667 s; in the test on Rattus norvegicus [6] it was 4.633 s.
For the compound `CCC(=O)N1N=C(c2cccc([N+](=O)[O-])c2)CC1c1c(C)nn(-c2ccccc2)c1Cl` (centres undefined), the Activity was 0.033 mL with Rattus norvegicus [1]; 0.033 mL with Rattus norvegicus [2]; 0.1 mL in the test with Rattus norvegicus [3]; 0.033 mL with Rattus norvegicus [7]; 0.1 mL in the test on Rattus norvegicus [8]. Moreover, the results for the Time in the test with Rattus norvegicus [4], in the test on Rattus norvegicus [5] and in the test with Rattus norvegicus [6] were 4.333 s, 2.767 s and 3.067 s, respectively.
For the compound `CCC(=O)N1N=C(c2ccc(Br)cc2)CC1c1c(C)nn(-c2ccccc2)c1Cl` (centres undefined), the Activity amounted to 0.1667 mL with Rattus norvegicus [1]; 0.133 mL in the test with Rattus norvegicus [2]; 0.2667 mL with Rattus norvegicus [3]; 0.2 mL in the test on Rattus norvegicus [7]; 0.2667 mL in the test with Rattus norvegicus [8]. The Time worked out at 4.5 s in the test with Rattus norvegicus [4], 3.8 s in the test on Rattus norvegicus [5] and 4.167 s in the test on Rattus norvegicus [6].
For `CCC(=O)N1N=C(c2ccc([N+](=O)[O-])cc2)CC1c1c(C)nn(-c2ccccc2)c1Cl` (centres undefined), the Activity was 0.0667 mL in the test with Rattus norvegicus [1]; 0.0667 mL with Rattus norvegicus [2]; 0 mL with Rattus norvegicus [3]; 0.033 mL with Rattus norvegicus [7]; 0.033 mL with Rattus norvegicus [8]. Besides, the results for the Time in the test with Rattus norvegicus [4], in the test on Rattus norvegicus [5] and in the test on Rattus norvegicus [6] were 3.933 s, 3.1 s and 3.533 s, respectively.
For `CC(=O)N1N=C(c2ccc(C)cc2)CC1c1c(C)nn(-c2ccccc2)c1Cl` (centres undefined), the Activity with Rattus norvegicus [1] worked out at 0.0667 mL; in the test on Rattus norvegicus [2], 0.1 mL; in the test with Rattus norvegicus [3], 0.033 mL; in the test on Rattus norvegicus [7], 0.0667 mL; in the test on Rattus norvegicus [8], 0.0667 mL. For the same compound, the Time worked out at 5.467 s in the test with Rattus norvegicus [4], 3.3 s in the test with Rattus norvegicus [5] and 4.567 s in the test on Rattus norvegicus [6].
Consider `COc1ccc(C2=NN(C(C)=O)C(c3c(C)nn(-c4ccccc4)c3Cl)C2)cc1` (centres undefined), for which the Activity was 0 mL in the test with Rattus norvegicus [1]; 0 mL with Rattus norvegicus [2]; 0.0667 mL in the test with Rattus norvegicus [3]; 0.1 mL with Rattus norvegicus [7]; 0.1 mL in the test with Rattus norvegicus [8]. Further, the values for the Time in the test on Rattus norvegicus [4], in the test on Rattus norvegicus [5] and in the test on Rattus norvegicus [6] were 4.333 s, 2.9 s and 3.7 s, respectively.
In the case of `CC(=O)N1N=C(c2cccc([N+](=O)[O-])c2)CC1c1c(C)nn(-c2ccccc2)c1Cl` (centres undefined), the Activity in the test on Rattus norvegicus [1] is 0.0667 mL; in the test with Rattus norvegicus [2] it was 0.0667 mL; in the test with Rattus norvegicus [3], 0.0667 mL; in the test on Rattus norvegicus [7], 0.033 mL; with Rattus norvegicus [8], 0.133 mL. The values for the Time in the test on Rattus norvegicus [4], in the test with Rattus norvegicus [5] and in the test with Rattus norvegicus [6] were 4.833 s, 3.7 s and 4.733 s, respectively.
In the case of `CC(=O)N1N=C(c2ccc(Cl)cc2)CC1c1c(C)nn(-c2ccccc2)c1Cl` (centres undefined), the Activity was determined as 0.033 mL with Rattus norvegicus [1]; 0.0667 mL with Rattus norvegicus [2]; 0.0667 mL with Rattus norvegicus [3]; 0.033 mL with Rattus norvegicus [7]; 0.0667 mL in the test with Rattus norvegicus [8]. For the same compound, the Time turned out to be 4.2 s with Rattus norvegicus [4], 2.5 s in the test on Rattus norvegicus [5] and 3.067 s in the test with Rattus norvegicus [6].
Turning to `CC(=O)N1N=C(c2ccc(Br)cc2)CC1c1c(C)nn(-c2ccccc2)c1Cl` (centres undefined), the Activity with Rattus norvegicus [1] was found to be 0.1 mL; in the test with Rattus norvegicus [2], 0.033 mL; in the test with Rattus norvegicus [3] it was 0.1667 mL; in the test with Rattus norvegicus [7], 0.033 mL; in the test with Rattus norvegicus [8], 0.3 mL. In addition, the Time in the test with Rattus norvegicus [4] was found to be 4.833 s; with Rattus norvegicus [5], 3.967 s; in the test on Rattus norvegicus [6], 4.733 s.
As for `CC(=O)N1N=C(c2ccc([N+](=O)[O-])cc2)CC1c1c(C)nn(-c2ccccc2)c1Cl` (centres undefined), the Activity with Rattus norvegicus [1] came to 0.1 mL; with Rattus norvegicus [2], 0.0667 mL; in the test with Rattus norvegicus [3], 0.0667 mL; in the test with Rattus norvegicus [7], 0.06 mL; with Rattus norvegicus [8] it was 0.1667 mL. The Time with Rattus norvegicus [4] was found to be 5.267 s; in the test with Rattus norvegicus [5], 3.467 s; with Rattus norvegicus [6], 4.767 s.
As for `CCC(=O)N1N=C(c2ccccc2)CC1c1c(C)nn(-c2ccccc2)c1Cl` (centres undefined), the Activity in the test on Rattus norvegicus [1] turned out to be 0.2667 mL; with Rattus norvegicus [2], 0.333 mL; in the test on Rattus norvegicus [3], 0.367 mL; with Rattus norvegicus [7], 0.433 mL; in the test with Rattus norvegicus [8], 0.3667 mL. Moreover, the Time with Rattus norvegicus [4] is recorded as 3.633 s; in the test with Rattus norvegicus [5], 2.333 s; in the test with Rattus norvegicus [6], 2.7 s.
`CCC(=O)N1N=C(c2ccc(C)cc2)CC1c1c(C)nn(-c2ccccc2)c1Cl` (centres undefined): the Activity in the test with Rattus norvegicus [1] was found to be 0.0667 mL; in the test on Rattus norvegicus [2], 0.133 mL; with Rattus norvegicus [3], 0.3 mL; with Rattus norvegicus [7], 0.133 mL; in the test with Rattus norvegicus [8] it was 0.3 mL. Moreover, the Time is reported as 4.6 s with Rattus norvegicus [4], 2.9 s with Rattus norvegicus [5] and 3.733 s with Rattus norvegicus [6].
In the case of `CC(C)=CCN1CC[C@]2(C)c3cc(O)ccc3C[C@H]1[C@H]2C` [(+)-PENTAZOCINE], the figures for the Time in the test with Rattus norvegicus [4], with Rattus norvegicus [5] and in the test with Rattus norvegicus [6] were 6.4 s, 2.9 s and 5.6 s, respectively.
For the compound `O=C([O-])Cc1ccccc1Nc1c(Cl)cccc1Cl.[Na+]` [DICLOFENAC SODIUM], the Activity in the test on Rattus norvegicus [1], with Rattus norvegicus [2], with Rattus norvegicus [3], in the test on Rattus norvegicus [7] and in the test on Rattus norvegicus [8] was 0.033 mL in each case.
